Results from different studies.
Lines come from different studies, so protocols differ.
HTR1E: 5-hydroxytryptamine receptor 1E (HTR1E, Homo sapiens, UniProt P28566)
CSNK1A1/CRBN: Cereblon/Casein kinase I alpha (CSNK1A1/CRBN, Homo sapiens, UniProt P48729+Q96SW2)
Palmitoyl-protein thioesterase 1: Palmitoyl-protein thioesterase 1 (Homo sapiens, UniProt P50897)
APC: Adenomatous polyposis coli protein (APC, Homo sapiens, UniProt P25054)
AVPR2: Vasopressin V2 receptor (AVPR2, Homo sapiens, UniProt P30518)

target | observed | action | method | quantity | result | SMILES
Adenosine receptor A3 (ADORA3, Homo sapiens, UniProt P0DMS8, L264Q) | G protein activation | agonist | – | EC50 | 3.5 µM | CN(C)c1ncnc2c1ncn2[C@@H]1O[C@H](CO)[C@@H](O)[C@H]1O
HTR1E | G protein activation | agonist | BRET | EC50 | 1.72 µM | C=CCN1C[C@H](C(=O)N(CCCN(C)C)C(=O)NCC)C[C@@H]2c3cccc4[nH]cc(c34)C[C@H]21
Glutathione S-transferase P (GSTP1, Homo sapiens, UniProt P09211) | binding | – | – | Kd | 30.1 µM | O=C1c2ccccc2-n2c1nc1ccccc1c2=O
CSNK1A1/CRBN | protein level | degrader | luciferase | DC50 | 0.97 µM | Cc1ccc(CNc2cccc3c2CN(C)N(C2CCC(=O)NC2=O)C3=O)cc1 (stereo not drawn)
Palmitoyl-protein thioesterase 1 | binding | – | MST | Kd | 0.808 µM | [H]/N=C(\N/C(=N/[H])Nc1ccc(Cl)cc1)NC(C)C
APC | ligand displacement | – | FP | IC50 | 25.1 µM | CCc1cccc(C(=O)N[C@@H](CCC(=O)O)C(=O)N[C@@H](Cc2ccc3ccccc3c2)C(=O)N[C@@H](CC(C)C)C(=O)NC2CC2c2ccccc2)c1 (stereo partly drawn)
AVPR2 | cAMP | positive allosteric modulator | – | EC50 | > 50 µM | CC1=NN(/C(=N/c2nnc(C)s2)Nc2ccc(C)c(C)c2)C(c2cc(F)c(F)c(F)c2F)S1 (stereo not drawn)
HTR1E | G protein activation | agonist | BRET | EC50 | 2.04 µM | CN1CCC(=C2c3ccccc3C=Cc3ccccc32)CC1
APC | binding | – | SPR | Kd | 67 µM | CC(C)C[C@H](NC(=O)[C@H](Cc1ccccc1)NC(=O)[C@H](CCC(=O)O)NC(=O)c1ccncn1)C(=O)NC1CC1c1ccccc1 (stereo partly drawn)
HTR1E | G protein activation | agonist | BRET | EC50 | 0.628 µM | O=C1c2ccccc2S(=O)(=O)N1CCCCN1CCN(c2ncccn2)CC1
AVPR2 | cAMP | positive allosteric modulator | – | EC50 | 24.2 µM | CC1=NN(/C(=N\c2ccc(C)cc2)Nc2nnc(C)s2)C(c2ccc(C)cc2)S1 (stereo not drawn)
Palmitoyl-protein thioesterase 1 | binding | – | MST | Kd | 0.256 µM | C=C[C@H]1C[N@@]2CC[C@H]1C[C@H]2[C@H](O)c1ccnc2ccc(OC)cc12
Myoglobin (MB, Homo sapiens, UniProt P02144) | binding | – | absorbance | Kd | 0.24 µM | CCCCCCCC/C=C\CCCCCCCC(=O)O
AVPR2 | cAMP | positive allosteric modulator | – | EC50 | 16.6 µM | CC1=NN(/C(=N\c2ccc(C(F)(F)F)cc2)Nc2nnc(C)s2)C(c2ccc(C)cc2)S1 (stereo not drawn)
HTR1E | G protein activation | agonist | BRET | EC50 | 0.123 µM | CN1CCN2c3ccccc3Cc3ccccc3C2C1 (stereo not drawn)
APC | ligand displacement | – | FP | IC50 | 41.7 µM | CC(C)C[C@H](NC(=O)[C@H](Cc1ccc2ccccc2c1)NC(=O)[C@H](CCC(=O)O)NC(=O)c1cccc([N+](=O)[O-])c1)C(=O)NC1CC1c1ccccc1 (stereo partly drawn)
AVPR2 | cAMP | positive allosteric modulator | – | EC50 | > 50 µM | CC1=NN(/C(=N/c2nnc(C)s2)Nc2ccc(C)c(C)c2)C(c2cc(F)c(F)c(F)c2)S1 (stereo not drawn)

target | observed | action | method | quantity | result | SMILES
RNA cytidine acetyltransferase (Homo sapiens, UniProt Q9H0A0) | binding | – | ITC | Kd | 12.8 µM | Cc1nc2n(c(=O)c1CCN1CCC(c3noc4cc(F)ccc34)CC1)CCCC2O (stereo not drawn)
Palmitoyl-protein thioesterase 1 | binding | – | MST | Kd | 1.27 µM | NC(=O)N[C@@H](CCC(=O)O)C(=O)O
HTR1E | G protein activation | agonist | BRET | EC50 | 0.516 µM | Cc1cc(C(C)(C)C)c(O)c(C)c1CC1=NCCN1
AVPR2 | cAMP | positive allosteric modulator | – | EC50 | > 50 µM | CC1=NN(/C(=N/c2nnc(C)s2)Nc2ccc(C)c(C)c2)C(c2ccc(C(F)(F)F)cc2)S1 (stereo not drawn)
APC | ligand displacement | – | FP | IC50 | 40.7 µM | Cc1cc(C(=O)N[C@@H](CCC(=O)O)C(=O)N[C@@H](Cc2ccc3ccccc3c2)C(=O)N[C@@H](CC(C)C)C(=O)NC2CC2c2ccccc2)ccn1 (stereo partly drawn)
CSNK1A1/CRBN | protein level | degrader | luciferase | DC50 | > 10 µM | CN1Cc2c(N)cccc2C(=O)N1C1CCC(=O)NC1=O (stereo not drawn)
Adenosine receptor A3 (ADORA3, Homo sapiens, UniProt P0DMS8, L264F) | G protein activation | agonist | – | EC50 | 3.4 µM | CC(C)=CCNc1ncnc2c1ncn2[C@@H]1O[C@H](CO)[C@@H](O)[C@H]1O
AVPR2 | cAMP | positive allosteric modulator | – | EC50 | 15.8 µM | CCc1ccc(/N=C(/Nc2nnc(C)s2)N2N=C(C)SC2c2ccc(C)cc2)cc1 (stereo not drawn)
APC | binding | – | SPR | Kd | 0.62 µM | CSc1nccc(C(=O)N[C@@H](CCC(=O)O)C(=O)N[C@@H](Cc2ccc3ccccc3c2)C(=O)N[C@@H](CC(C)C)C(=O)NC2CC2c2ccccc2)n1 (stereo partly drawn)
HTR1E | G protein activation | agonist | BRET | EC50 | 2.43 µM | COc1ccc(CC2NCCc3c2[nH]c2ccc(C)cc32)c(Cl)c1OC (stereo not drawn)
APC | binding | – | SPR | Kd | 0.58 µM | CSc1ncc(Br)c(C(=O)N[C@@H](CCC(=O)O)C(=O)N[C@@H](Cc2ccc3ccccc3c2)C(=O)N[C@@H](CC(C)C)C(=O)NC2CC2c2ccccc2)n1 (stereo partly drawn)
AVPR2 | cAMP | positive allosteric modulator | – | EC50 | > 50 µM | CC1=NN(/C(=N/c2nnc(C)s2)Nc2ccc(C)c(C)c2)C(c2ccc(C(C)(C)C)cc2)S1 (stereo not drawn)
APC | ligand displacement | – | FP | IC50 | 24 µM | C#Cc1cccc(C(=O)N[C@@H](CCC(=O)O)C(=O)N[C@@H](Cc2ccc3ccccc3c2)C(=O)N[C@@H](CC(C)C)C(=O)NC2CC2c2ccccc2)c1 (stereo partly drawn)
AVPR2 | cAMP | positive allosteric modulator | – | EC50 | > 50 µM | CC1=NN(/C(=N/c2nnc(C)s2)Nc2ccc(C)c(C)c2)C(c2cccc(-c3ccccc3)c2)S1 (stereo not drawn)
APC | binding | – | SPR | Kd | 2.3 µM | CC(C)C[C@H](NC(=O)[C@H](Cc1ccc2ccccc2c1)NC(=O)[C@H](CCC(=O)O)NC(=O)c1ccncn1)C(=O)NC1CC1c1ccccc1 (stereo partly drawn)
HTR1E | G protein activation | agonist | BRET | EC50 | 0.33 µM | CN1CCC(=C2c3ccccc3Sc3ccccc32)CC1
